KCNK9 inh: inhibitors of human KCNK9 two-pore domain potassium channel; Q9NPC2; HEK293 KCNK9, FluxOR thallium flux fluorescence; stronger effect = lower value; B-score at 10 µM; 1.2% of 310,000 active;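 active = ratio B-score over 3 SD below the library mean, with starting fluorescence within 5 SD of its mean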;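 also: negative B-score means less thallium flux so channel inhibition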
Target sequence (Q9NPC2 whole entry, looked up, the tested form may be a part): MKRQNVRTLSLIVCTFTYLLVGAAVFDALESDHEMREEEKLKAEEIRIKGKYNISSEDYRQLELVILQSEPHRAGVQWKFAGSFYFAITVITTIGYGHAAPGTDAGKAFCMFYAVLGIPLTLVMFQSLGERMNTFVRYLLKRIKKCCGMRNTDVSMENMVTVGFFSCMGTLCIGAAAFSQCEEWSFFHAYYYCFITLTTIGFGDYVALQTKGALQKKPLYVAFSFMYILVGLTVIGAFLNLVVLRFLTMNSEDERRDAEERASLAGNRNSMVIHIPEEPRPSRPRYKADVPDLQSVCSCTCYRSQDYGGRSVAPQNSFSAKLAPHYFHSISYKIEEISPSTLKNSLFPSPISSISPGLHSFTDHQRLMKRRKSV
hERG protect: compounds protecting human hERG from proarrhythmic drug block; Q12809; CHO-hERG, FluxOR thallium flux, dofetilide IC70 present; activation (rescue from dofetilide block), less the hit threshold, % at 10 µM; 0.51% of 310,000 active; AID 1511;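 active = activation above the mean of controls blocked by dofetilide plus 5 SD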;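 also: thallium influx through hERG after potassium depolarization seen as dye fluorescence rise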
KCNK3 inh: human KCNK3 channel inhibition, primary screen | B-score at 10 µM | CHO-KCNK3 thallium flux, FluxOR fluorescence; stronger effect = lower value | AID 602410 | 0.84% of 340,000 active;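 active = B-score under library mean minus 4 SD, starting fluorescence ratio at most library mean plus 5 SD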;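 also: more negative B-score means stronger inhibition of thallium flux through KCNK3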
Target sequence (O14649 whole entry, looked up): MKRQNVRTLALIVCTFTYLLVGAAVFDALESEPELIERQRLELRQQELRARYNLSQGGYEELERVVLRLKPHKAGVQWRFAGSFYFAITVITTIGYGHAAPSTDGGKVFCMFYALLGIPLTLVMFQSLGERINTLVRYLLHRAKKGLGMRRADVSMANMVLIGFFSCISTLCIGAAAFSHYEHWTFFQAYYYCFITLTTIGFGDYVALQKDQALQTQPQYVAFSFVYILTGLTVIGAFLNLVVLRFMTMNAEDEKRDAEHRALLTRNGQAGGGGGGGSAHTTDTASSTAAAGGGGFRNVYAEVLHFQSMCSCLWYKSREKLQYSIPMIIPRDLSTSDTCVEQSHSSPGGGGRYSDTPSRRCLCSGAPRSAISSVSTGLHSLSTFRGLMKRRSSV
KCNQ1 block: human KCNQ1 channel inhibition. 1.3% of 310,000 active. CHO-K1 KCNQ1, FluxOR thallium flux fluorescence; stronger effect = higher value. P51787. B-score at 10 µM;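 active = compounds whose thallium flux B-score, printed positive for inhibition, exceeds three library SD while starting fluorescence stays within three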;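 also: channel opened by potassium depolarization with thallium stimulus after 20 min compound exposure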
KCNQ1 pot: potentiators or activators of human KCNQ1 potassium channel; P51787; CHO-K1 KCNQ1, thallium flux FluxOR fluorescence; stronger effect = higher value; B-score at 10 µM; 0.35% of 310,000 active;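 active = fluorescence ratio B-score, a plate-corrected score, at least three library SD, with initial intensity B-score within 5 SD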
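Material: CHO-K1 cells stably expressing KCNQ1. Medium: assay buffer for compound exposure, DMSO matched across wells. Reagent: K+/Tl+ depolarizing stimulus. Compound dosing: single-concentration screen. Times: 37 °C overnight plating, 90-min dark dye load, 20-min compound pretreatment. Technique: FluxOR Tl+ flux fluorescence.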
Cl transport mod: KCC2 (human) Cl- transport modulation; 2.2% of 190,000 active; B-score of Tl+ flux slope (higher = more flux/activation; lower = inhibition) at 10 µM; KCC2 cells, thallium flux FluoZin-2 fluorescence;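 active = thallium flux slope and its plate-corrected score both differing from the plate sample mean at a set confidence after two filtering rounds, in either direction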;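 also: slope of fluorescence scaled to starting intensity during 10 to 20 s after thallium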
KCC2 sec1: KCC2 (human) modulation, secondary assay | AID 1713 | normalised thallium flux (F/F0 slope) at 10 µM | HEK293-KCC2, thallium flux, FluoZin2 fluorescence; stronger effect = higher value | 15% of 3,700 active | shares compounds with Cl transport mod;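 active = thallium flux slope above the same plate's solvent-only control mean plus 3 SD; inconclusive = the two replicate wells disagree; inactive = no significant difference from solvent-only control wells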
KCC2 bumet counter: thallium flux persisting under bumetanide in KCC2 cells, counter-screen secondary assay; AID 1714; 49% of 3,700 active; HEK293-KCC2 + bumetanide/ouabain, thallium flux FluoZin2; stronger effect = higher value; normalized thallium flux at 10 µM; shares compounds with Cl transport mod;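 active = thallium entry rate above the same plate's blocked-transporter control wells by more than 3 SD; inconclusive = the two repeat wells disagree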;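 also: raw slope of fluorescence over initial fluorescence between 10 and 20 s after thallium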
KCC2 secondary2: confirmation of human KCC2 transport modulators. shares compounds with Cl transport mod. HEK293-KCC2, thallium flux FluoZin2 fluorescence; actives lie on both sides; F/F0 rise rate, 10–20 s post-thallium. normalized thallium flux at 10 µM. 23% of 3,700 active. AID 1715;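 active = thallium flux slope more than 3 SD above or below the plate's solvent-only control mean, mostly below; inconclusive = the two repeat wells disagreed; inactive = no significant shift from solvent-only controls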;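 also: raw slope with 0.1% DMSO as baseline and bumetanide as block control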
HEK counter1: counter-screen for KCC2 modulators: effect in parental HEK293 cells | shares compounds with Cl transport mod | thallium flux FluoZin2, ouabain; baseline-ratio fluorescence slope, 10–20 s after thallium | thallium flux rate (normalised fluorescence) at 10 µM | 46% of 3,700 active;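 active = thallium flux rate significantly above the same plate's solvent-only control wells, beyond their mean plus 3 SD; inconclusive = the two replicate wells gave conflicting results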
KCC2 ouabain: confirmation of human KCC2 modulators with ouabain. shares compounds with Cl transport mod. HEK293-KCC2, thallium flux FluoZin2 fluorescence; bidirectional: low = inhibitor, high = activator. raw Tl+ flux slope (below DMSO = inhibition, above = activation) at 10 µM. 48% of 3,700 active. AID 1717;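 active = thallium flux slope beyond 3 SD from same-plate DMSO control mean in most replicates, usually higher, sometimes lower; inconclusive = repeat tests gave conflicting results; inactive = no significant difference from controls in most replicates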;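 also: slope of initial-normalized fluorescence between seconds 10 and 20 after thallium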
HEK293 Tl flux2: counter-screen for KCC2 modulators: effect in parental HEK293 cells; shares compounds with Cl transport mod; thallium flux FluoZin-2 fluorescence slope; thallium flux slope at 10 µM; 33% of 3,700 active; AID 1718;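 active = thallium flux slope above the same plate's solvent-control mean plus 3 SD in both duplicate wells; inconclusive = duplicate wells that disagreed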;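 also: run without ouabain in cells lacking the KCC2 cotransporter; slope of fluorescence scaled to its starting value between 10 and 20 s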
The depositor's hits bear a star; i = inactive; ? = inconclusive; . = no result shown. The list is not random: actives were taken first. Their share in the collection is about 4.1%.

SMILES	KCNK9 inh	hERG protect	KCNK3 inh	KCNQ1 block	KCNQ1 pot	Cl transport mod	KCC2 sec1	KCC2 bumet counter	KCC2 secondary2	HEK counter1	KCC2 ouabain	HEK293 Tl flux2
Cc1ccccc1NP1(=O)OCCCN1Cc1ccccc1Cl (stereo not given)	.	.	i	.	.	.	.	.	.	.	.	.
Cc1ccccc1NS(=O)(=O)c1cc(C(=O)N2CCc3ccccc3C2)ccc1C	i	-7	i	i	i	.	.	.	.	.	.	.
O=C(CSc1nnc(-c2ccccn2)n1Cc1ccco1)c1ccc(Cl)cc1	i	-15	i	i	i	.	0.0069	?	0.028	0.006*	0.016	0.01
O=C(N/N=C/c1ccccn1)c1cc(-c2ccccc2)nc2ccccc12	i	-6	i	i	i	12*	0.0086	0.023*	0.03	0.01*	?	0.0096
Cc1ccc(C(=O)Nc2cccc([N+](=O)[O-])c2)cc1S(=O)(=O)Nc1ccc(NC(=O)c2ccccc2)cc1	i	-8	i	i	i	0.059	.	.	.	.	.	.
CCOC(=O)CC1C(=O)NCCN1c1nc2ccc(C)cn2c(=O)c1/C=C1\SC(=S)N(C(C)CC)C1=O (stereo not given)	i	-29	.	i	i	i	.	.	.	.	.	.
CCCOc1ccc(C(=O)NCCO)cc1	i	-5	i	i	i	5.9*	0.0095	0.0057	0.033	0.0078	0.023	0.0099
COc1ccc(-c2nnc(N(C)C(=O)c3cccnc3)s2)cc1	i	-5	i	i	i	0.38	.	.	.	.	.	.
CN1CCN(NC(=O)c2cc(-c3cccc(Cl)c3)nc3ccccc23)CC1	i	-20	i	i	i	0.49	.	.	.	.	.	.
CC1(C)NC(=O)N(CC(=O)OCC(=O)c2ccc(Br)s2)C1=O	.	.	i	.	.	.	.	.	.	.	.	.
COCCn1c(-c2ccccc2Cl)nc2c(c(=O)c3ccccc3n2C)c1=O	i	-6	i	i	i	-4.8*	?	0.0047	0.021*	0.0058*	0.01*	0.0089
O=C(O)c1ccc(N=Nc2c(-c3ccccc3)[nH]oc2=O)cc1	i	-6	i	i	i	.	.	.	.	.	.	.
O=C(CCS(=O)(=O)c1ccc(Br)s1)NC1CCCC1	i	-13	i	i	i	.	0.0064	0.0049	0.03	0.008	0.019	0.011
O=C(NCC1OCCc2ccccc21)c1cc(COc2c(F)cccc2F)on1 (stereo not given)	i	-3	i	i	i	-6*	0.0055	0.0044	?	?	0.013*	0.011
O=C(CSc1nnc(-c2ccc3c(c2)OCO3)o1)Nc1ncc(C(F)(F)F)cc1Cl	i	-9	i	i	i	27*	0.016*	0.042*	0.034	?	0.045*	?
Cc1sc2nc(C3CC3)nc(SCC(=O)N3CCCc4ccccc43)c2c1C	i	-7	.	i	i	8.5*	0.011	0.019*	0.032	0.013*	?	0.012*
CCCN(C(=O)c1cc(S(=O)(=O)N(C)c2ccccc2OC)ccc1C)C1CCS(=O)(=O)C1 (stereo not given)	.	.	i	.	.	.	.	.	.	.	.	.
O=C(CN1CCN(S(=O)(=O)c2ccc(Cl)cc2)CC1)Nc1ccc2c(c1)CCC2	i	-9	i	i	i	-0.59	0.0054	0.005	0.028	0.0077	0.018	0.011
COc1ccc2[nH]c(=O)c(CN(Cc3ccccc3OC)Cc3nnnn3CC3CCCO3)cc2c1 (stereo not given)	i	-12	i	i	i	8.6*	0.0098	0.0051	0.031	0.0073	0.029	0.01
Cc1ccc2[nH]c(=O)c(CN(CCc3ccccc3)Cc3nnnn3CC3CCCO3)cc2c1 (stereo not given)	i	-4	i	i	i	-4.3*	?	0.0053	?	0.0072	0.017	0.011
CC(=O)OCCN1C(=O)c2ccc(-c3nc4ccccc4c(=O)o3)cc2C1=O	i	-17	i	i	i	.	.	.	.	.	.	.
O=C(/C=C/c1ccccc1)NC(=S)N1CCSCC1	i	-12	i	i	i	9.7*	0.022*	0.026*	?	0.018*	0.025*	0.02*
Cc1occc1-c1nnc(SCC(=O)c2ccc(F)cc2)n1Cc1ccco1	i	-12	i	i	i	-3*	0.0058	?	0.023*	0.0055*	0.011*	0.0093
CCOc1ccccc1N(CC(=O)Nc1ccccc1F)S(=O)(=O)c1ccccc1	i	-7	i	i	i	.	.	.	.	.	.	.
CCOC(=O)/C(O)=C/c1ncc(C(F)(F)F)cc1Cl	i	-9	i	i	i	.	.	.	.	.	.	.
SMILES	KCNK9 inh	hERG protect	KCNK3 inh	KCNQ1 block	KCNQ1 pot	Cl transport mod	KCC2 sec1	KCC2 bumet counter	KCC2 secondary2	HEK counter1	KCC2 ouabain	HEK293 Tl flux2
O=[N+]([O-])c1ccc(/C=N/NC(=S)Nc2ccccc2C(F)(F)F)o1	i	-7	i	i	i	21*	0.0072	0.046*	0.051*	0.027*	0.054*	0.021*
COc1ccc(CN(CCCN2CCOCC2)C(=O)Nc2ccccc2)cc1OC	i	-11	i	i	i	.	.	.	.	.	.	.
CCOc1cc(C(=O)Nc2ccc(C(=O)NCCN(CC)CC)cc2)ccc1OCC(=O)N1CCOCC1	.	.	i	.	.	.	.	.	.	.	.	.
COCCCn1[nH]c2c3c(ccc2c1=O)C(=O)c1ccccc1C3=O	i	-2	i	i	i	.	0.005	?	0.03	0.008	0.019	0.012
Cc1cc(C)cc(N(C(=O)CCC(=O)Nc2cc(C)on2)C(C(=O)NC2CCCC2)c2ccco2)c1 (stereo not given)	i	-9	i	i	i	0.42	.	.	.	.	.	.
COc1ccc(/C=N/NC(=S)Nc2cccc(C(=O)O)c2)cc1	i	-2	i	i	i	-0.15	.	.	.	.	.	.
Cc1[nH]n(-c2ccccc2)c(=O)c1/C=N/N1C(=O)c2ccc3c4c(ccc(c24)C1=O)CC3	i	0	i	i	i	11*	?	0.021*	0.032	0.012*	?	0.011
NC(=O)C1C2C=CC(C2)C1c1ccccc1 (stereo not given)	.	.	i	.	.	.	.	.	.	.	.	.

Screens from PubChem.
